Data set [1] can be described thus: Unbound volume of distribution in Wistar Han rat at 2 mg/kg, iv or 10 mg/kg, po. Type of data set: ADME, organism-based. Conditions: in vivo.
Data set [2] concerns the target T1, Protein deacetylase HDAC6 (Homo sapiens, UniProt Q9UBN7).
T1 sequence (Q9UBN7 whole entry): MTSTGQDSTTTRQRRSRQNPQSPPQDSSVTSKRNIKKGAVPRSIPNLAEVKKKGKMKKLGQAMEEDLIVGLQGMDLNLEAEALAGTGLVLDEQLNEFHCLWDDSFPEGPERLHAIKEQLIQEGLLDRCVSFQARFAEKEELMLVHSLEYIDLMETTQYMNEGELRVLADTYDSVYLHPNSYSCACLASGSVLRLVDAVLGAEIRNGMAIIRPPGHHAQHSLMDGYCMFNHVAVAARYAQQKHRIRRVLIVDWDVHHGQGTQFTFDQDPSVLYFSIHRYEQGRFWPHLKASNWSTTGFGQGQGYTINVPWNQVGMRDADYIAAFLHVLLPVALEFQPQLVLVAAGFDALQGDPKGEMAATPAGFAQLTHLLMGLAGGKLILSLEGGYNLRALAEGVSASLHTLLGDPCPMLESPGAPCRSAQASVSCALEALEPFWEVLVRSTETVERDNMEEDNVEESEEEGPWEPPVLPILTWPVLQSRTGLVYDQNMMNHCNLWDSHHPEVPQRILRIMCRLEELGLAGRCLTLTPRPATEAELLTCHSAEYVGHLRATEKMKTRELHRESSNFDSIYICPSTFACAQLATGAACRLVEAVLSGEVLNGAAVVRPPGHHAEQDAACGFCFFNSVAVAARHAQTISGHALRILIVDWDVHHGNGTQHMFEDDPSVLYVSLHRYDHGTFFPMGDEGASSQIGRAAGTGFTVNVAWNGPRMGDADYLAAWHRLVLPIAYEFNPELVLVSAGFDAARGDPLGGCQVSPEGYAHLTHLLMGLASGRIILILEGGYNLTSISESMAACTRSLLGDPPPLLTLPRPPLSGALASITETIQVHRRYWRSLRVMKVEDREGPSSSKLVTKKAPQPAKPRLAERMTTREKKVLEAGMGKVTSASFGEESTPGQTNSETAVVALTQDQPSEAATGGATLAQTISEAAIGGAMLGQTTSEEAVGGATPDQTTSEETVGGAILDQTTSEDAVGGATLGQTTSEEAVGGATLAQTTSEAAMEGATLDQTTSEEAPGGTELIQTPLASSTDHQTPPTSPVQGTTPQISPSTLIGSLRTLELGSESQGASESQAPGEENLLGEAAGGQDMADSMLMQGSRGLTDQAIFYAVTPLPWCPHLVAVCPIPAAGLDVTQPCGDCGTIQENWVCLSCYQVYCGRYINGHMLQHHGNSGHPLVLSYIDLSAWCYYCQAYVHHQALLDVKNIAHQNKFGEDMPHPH
Description: Inhibition of HDAC6 (unknown origin).

Data set [3] is described as follows: Apparent permeability of the compound. In kind it is ADME. The following applies: not told.
The nature of data set [4]: Half life in Wistar Han rat at 2 mg/kg, iv or 10 mg/kg, po. In kind it is ADME, organism-based. The following applies: in vivo.
Data set [5] deals with T2, Class 1 histone deacetylase (Homo sapiens, UniProt Q13547+O15379+Q92769+Q9BY41). Description: Inhibition of Class 1 HDAC in VSV-G-pseudotyped HIV infected human 2C4 cell Jurkat model assessed as reactivation of HIV latency in presence of 0.1% NHS by fluorescent reporter gene assay. An outline of the steps:
(§1)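 Latently infected Jurkat 2C4 cells (HIV latency model) were tested for reactivation of silenced provirus in parallel at two normal human serum levels: 0.1% and 5%. The paired runs gauge the potency shift from plasma protein binding.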

The target of a further data set is Histone deacetylase 3 (Homo sapiens, UniProt O15379). As to the kind of experiment: Inhibition of HDAC3 (unknown origin).
Sequence of Histone deacetylase 3 (O15379 whole entry): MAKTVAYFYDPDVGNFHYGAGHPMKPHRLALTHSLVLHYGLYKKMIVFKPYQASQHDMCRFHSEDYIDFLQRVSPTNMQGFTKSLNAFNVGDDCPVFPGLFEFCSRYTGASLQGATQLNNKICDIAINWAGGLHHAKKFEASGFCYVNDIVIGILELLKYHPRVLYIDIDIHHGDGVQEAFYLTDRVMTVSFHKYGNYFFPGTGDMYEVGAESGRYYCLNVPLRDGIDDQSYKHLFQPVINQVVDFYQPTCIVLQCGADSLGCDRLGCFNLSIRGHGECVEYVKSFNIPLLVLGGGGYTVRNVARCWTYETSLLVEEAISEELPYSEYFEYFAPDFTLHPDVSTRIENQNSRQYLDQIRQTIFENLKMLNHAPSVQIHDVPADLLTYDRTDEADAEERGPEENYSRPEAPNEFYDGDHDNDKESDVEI
The nature of data set [6]: Unbound clearance in Wistar Han rat at 2 mg/kg, iv or 10 mg/kg, po. In kind it is ADME, organism-based. Conditions: in vivo.
For data set [7], the target named is T2, Class 1 histone deacetylase. As to the kind of experiment: Inhibition of Class 1 HDAC in VSV-G-pseudotyped HIV infected human 2C4 cell Jurkat model assessed as reactivation of HIV latency in presence of 5% NHS by fluorescent reporter gene assay. An outline of the steps: as §1
For orientation: Reporter assays use an easily measured gene product as a stand-in for the process of interest.

Another data set has as its target Histone deacetylase 1 (Homo sapiens, UniProt Q13547). As to the kind of experiment: Inhibition of HDAC1 (unknown origin).
The target of the next data set is Histone deacetylase 2 (Homo sapiens, UniProt Q92769). Description: Inhibition of HDAC2 (unknown origin).
Sequence of Histone deacetylase 2 (Q92769 whole entry): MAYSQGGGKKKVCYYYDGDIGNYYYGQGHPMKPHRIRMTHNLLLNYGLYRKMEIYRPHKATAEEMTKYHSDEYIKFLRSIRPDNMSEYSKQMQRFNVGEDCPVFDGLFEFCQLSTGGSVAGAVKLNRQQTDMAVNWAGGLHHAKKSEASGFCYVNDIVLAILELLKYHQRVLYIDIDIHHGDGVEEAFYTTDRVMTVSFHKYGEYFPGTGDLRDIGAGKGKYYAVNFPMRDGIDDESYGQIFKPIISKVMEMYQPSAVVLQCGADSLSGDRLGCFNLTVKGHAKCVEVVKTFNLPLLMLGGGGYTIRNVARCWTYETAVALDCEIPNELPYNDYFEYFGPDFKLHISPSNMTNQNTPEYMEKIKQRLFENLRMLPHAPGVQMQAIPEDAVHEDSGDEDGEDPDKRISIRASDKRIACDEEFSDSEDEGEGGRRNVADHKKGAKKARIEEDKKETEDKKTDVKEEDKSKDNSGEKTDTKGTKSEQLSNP
A further data set addresses T3, Histone deacetylase 8 (Homo sapiens, UniProt Q9BY41).
T3 sequence (Q9BY41 whole entry): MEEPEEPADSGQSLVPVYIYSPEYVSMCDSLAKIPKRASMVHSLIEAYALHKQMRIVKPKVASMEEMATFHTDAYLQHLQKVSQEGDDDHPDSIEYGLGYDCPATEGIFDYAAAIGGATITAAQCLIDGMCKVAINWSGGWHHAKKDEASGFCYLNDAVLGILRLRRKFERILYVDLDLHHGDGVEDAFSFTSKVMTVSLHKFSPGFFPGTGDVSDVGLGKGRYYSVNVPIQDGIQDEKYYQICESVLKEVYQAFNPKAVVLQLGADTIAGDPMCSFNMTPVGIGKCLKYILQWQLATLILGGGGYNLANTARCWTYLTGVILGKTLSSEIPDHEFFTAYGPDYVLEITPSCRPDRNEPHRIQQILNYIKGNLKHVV
Description: Inhibition of HDAC8 (unknown origin).

The nature of data set [8]: Oral bioavailability in Wistar Han rat at 10 mg/kg. Type of data set: ADME, organism-based. Conditions: in vivo.

Bounds are passed on as bounds.

Broadly, the IC50 is the concentration needed to halve the response being measured. Higher therefore signals weaker potency. By Papp is commonly meant the rate of passage across a membrane or cell layer, normalised by area and donor concentration. Broadly, the half-life is the time needed for the level to fall by half in the phase considered. Broadly, the EC50 is the midpoint of the concentration-response curve. One may read the bioavailability as dose-corrected exposure relative to a reference, in per cent. Low readings indicate little systemic uptake, high ones much systemic uptake.

Sequence of Histone deacetylase 1 (Q13547 whole entry): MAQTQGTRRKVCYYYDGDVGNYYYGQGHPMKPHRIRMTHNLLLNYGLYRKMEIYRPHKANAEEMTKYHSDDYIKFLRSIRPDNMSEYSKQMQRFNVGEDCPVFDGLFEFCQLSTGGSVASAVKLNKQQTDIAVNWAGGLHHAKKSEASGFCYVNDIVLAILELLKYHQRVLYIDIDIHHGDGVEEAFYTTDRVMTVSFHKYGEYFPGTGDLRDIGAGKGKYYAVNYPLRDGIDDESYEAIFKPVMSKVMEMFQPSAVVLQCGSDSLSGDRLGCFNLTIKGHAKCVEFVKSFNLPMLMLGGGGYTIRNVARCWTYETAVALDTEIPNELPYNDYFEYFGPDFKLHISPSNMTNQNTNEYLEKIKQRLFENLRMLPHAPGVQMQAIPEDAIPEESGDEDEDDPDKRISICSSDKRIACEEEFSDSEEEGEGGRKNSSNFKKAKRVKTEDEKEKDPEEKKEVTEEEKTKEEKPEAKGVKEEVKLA

For `CCC(=O)CCCCC[C@H](NC(=O)C1CN(C)C1)c1[nH]c(-c2ccccc2)nc1C(N)=O`, in [1], the Vdu stood at 45 L/kg. Further, the IC50 in data set [2] is 9830 nM; at Histone deacetylase 3 it was 2.5 nM; on Histone deacetylase 1 it was 1.9 nM; on Histone deacetylase 2 it was 18.1 nM; against Histone deacetylase 8, 5420 nM. In addition, in [3], the Papp amounted to 1.1 ×10⁻⁶ cm/s. Further, the half-life in data set [4] was 6.4 h. Moreover, the EC50 in [5] turned out to be 294 nM; in data set [7], 269 nM. The molecule further showed a CL free in data set [6] of 166 mL/min/kg. Moreover, the bioavailability in [8] is 0%.

In turn, `CCC(=O)CCCCC[C@H](NC(=O)[C@H]1CC12CCN(C)CC2)c1[nH]c(-c2ccc(F)cc2)nc1C#N` showed a Vdu in data set [1] of 40 L/kg. Also, the Papp in data set [3] came to 1.7 ×10⁻⁶ cm/s. For the same molecule, in data set [4], the half-life was 4 h. Besides, the EC50 in data set [5] worked out at 233 nM; in data set [7] it was 409 nM. In data set [6], the CL free amounted to 244 mL/min/kg. At Histone deacetylase 1, the IC50 was 3.8 nM. Also, the bioavailability in data set [8] was 1%.

For `CCC(=O)CCCCC[C@H](NC(=O)[C@H]1CC12CCN(CC)CC2)c1[nH]c(-c2ccc(F)cc2)nc1C#N`, the IC50 in [2] worked out at 23600 nM; on Histone deacetylase 3, 1.8 nM; at Histone deacetylase 1, 2.8 nM; on Histone deacetylase 2, 11.7 nM; against Histone deacetylase 8, 9370 nM. Further, the EC50 in [5] came to 161 nM; in [7], 259 nM.

In the case of `CCC(=O)CCCCC[C@H](NC(=O)[C@H]1CC12CCN(C)CC2)c1[nH]c(-c2cc3ccccc3nc2OC)nc1C#N`, the IC50 in data set [2] is 8970 nM; against Histone deacetylase 3, 101 nM; against Histone deacetylase 1, 97.9 nM; against Histone deacetylase 2, 177 nM; against Histone deacetylase 8, more than 45000 nM. The EC50 in data set [5] was 548 nM; in data set [7], 1351 nM.

Turning to `CCC(=O)CCCCC[C@H](NC(=O)[C@H]1CC12CCN(C)CC2)c1[nH]c(-c2ccc(F)cc2)nc1C(N)=O`, the IC50 came out at 17600 nM in data set [2]; 0.9 nM at Histone deacetylase 3; 0.6 nM at Histone deacetylase 1; 6.3 nM against Histone deacetylase 2; 6800 nM at Histone deacetylase 8. Further, the values for the concentration for a half-maximal effect (EC50) in data set [5] and in data set [7] were 166 nM and 276 nM, respectively.

The values are drawn from ChEMBL document CHEMBL4665726, “Development of a selective HDAC inhibitor aimed at reactivating the HIV latent reservoir” (Bioorg Med Chem Lett, 2020).
